Source: PubChem
In the library only some 2.5% were active in any assay of this set; here they are far more common.
MC4R antagonist: blocks human MC4R cAMP signaling; P32245; MC4R-expressing cells, MTII-stimulated cAMP, LANCE TR-FRET; inhibition, % at 6.5 µM; 0.48% of 360,000 active; AID 540295;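 active means inhibition above its plate's cutoff, the mean of tested wells on that plate plus 3 SD, cut at about 29% in these data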;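 further: 0% = Melanotan II alone and 100% = Melanotan II plus saturating MCL0020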
Target sequence (P32245 whole entry, looked up): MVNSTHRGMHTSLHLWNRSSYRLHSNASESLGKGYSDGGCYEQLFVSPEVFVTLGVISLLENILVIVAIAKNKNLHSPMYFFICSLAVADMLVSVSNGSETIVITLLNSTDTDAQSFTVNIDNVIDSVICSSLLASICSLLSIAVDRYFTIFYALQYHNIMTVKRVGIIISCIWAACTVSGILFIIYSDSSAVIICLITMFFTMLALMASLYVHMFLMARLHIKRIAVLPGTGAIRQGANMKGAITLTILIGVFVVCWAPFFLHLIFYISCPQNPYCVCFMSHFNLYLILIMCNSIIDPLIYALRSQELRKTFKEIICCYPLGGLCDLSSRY
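Test system: U2OS cells stably expressing human melanocortin 4 receptor (MC4R); also added: Melanotan II challenge; compound: 6.5 µM single dose; timing: 30-min compound preincubation, 1-h Melanotan II challenge, 1-h detection, room temperature; signal: Eu-cAMP/anti-cAMP TR-FRET, emission 671 nm; repeats: one well per compound, no replicates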
Exocytosis inh: lytic granule exocytosis inhibition | TALL-104 LAMP-1 surface exposure, flow cytometry; cells stimulated with thapsigargin and PMA | inhibition, % at 10 µM | 0.66% of 360,000 active;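 active means inhibition above about 55%, limit read from the data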
MC4R ag barr: human MC4R agonism via beta-arrestin; 0.98% of 360,000 active; activation, % at 8.9 µM; P32245; U2OS MC4R beta-arrestin complementation, luminescence; percent of melanotan II response, DMSO zero; AID 540308;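 active means activation above a per-plate cutoff, the mean activation of sample wells on that plate plus 3 SD, cut at about 8% in these data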
NTR1 ag: agonists of human neurotensin receptor NTR1; P30989; NTR1-U2OS beta-arrestin-GFP spot imaging, agonist mode; activation, % at 20 µM; 0.17% of 330,000 active;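 active means activation at or above 40% of the spot to cytoplasm intensity ratio, with at least 20 cells analyzed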;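 further: 0% = DMSO without peptide and 100% = 100 nM NTR1 peptide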
HGIII-sPLA2 inh: Blocks human group III sPLA2 activity; Q9NZ20; QFRET BODIPY PC-A2 liposome hydrolysis, fluorescence; inhibition, % at 12.2 µM; 0.56% of 370,000 active; AID 743126;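 active means inhibition above mean plus 3 SD of compounds lying within the high and low control bounds, cut at about 19% in these data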;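 further: 0% = median of test compound wells and 100% = no enzyme DMSO wells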
A1 inh: inhibitors of the anti-apoptotic protein A1, read as caspase activation; MEF A1-2A-BIM cells, Caspase-Glo 3/7 luminescence, 3 h; percent of clofoctol response, vehicle zero; caspase activation, % (test concentration not listed); 0.066% of 330,000 active; AID 2462;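 active means over half of replicate activation scores above 10%, or exactly half above 10 with the replicate mean above 10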
* marks the source's active call; other numbers are inactive results; ? = inconclusive; / = not tested or not shown.

SMILES | MC4R antagonist | Exocytosis inh | MC4R ag barr | NTR1 ag | HGIII-sPLA2 inh | A1 inh
CC(=O)Nc1sc2c(c1-c1nc3ccccc3s1)CNC2 | / | / | / | / | 4 | /
Cc1ccc(OCCN2C(=O)C(=O)c3cc(C)ccc32)cc1 | -13 | 72* | -2 | 3 | 12 | 2
CCOc1ccc(NC(=O)COc2nsnc2N2CCCCC2)cc1 | -2 | -3 | 9.0* | 14 | 0 | 1
O=C(Nc1nccs1)c1cc2sccc2n1Cc1ccc(F)cc1 | 4 | 0 | 8.9* | 6 | 3 | 0
CSCCC(NC(=O)c1cccc(C)c1)C(=O)OCC(=O)NC(=O)c1cccn1C (stereo not given) | 11 | 0 | -1 | 0 | 5 | -3
CC(=O)Nc1sc2c(c1C#N)CCCC2 | -1 | 5 | 0 | -2 | 3 | 1
O=C(CN1CCN(C(=O)CNC(=O)c2ccc3c(c2)OCO3)CC1)Nc1ccc(F)cc1 | 6 | -4 | 0 | -2 | 2 | 0
N#Cc1ccc(C(=O)N(Cc2ccco2)c2c(N)n(Cc3ccccc3)c(=O)[nH]c2=O)cc1 | 0 | 2 | 0 | 2 | -3 | /
CC(C)(C)C(=O)NC(=S)NNC(=O)c1ccc(Cl)cc1Cl | -7 | -1 | -7 | 18 | 42* | 0
NC(=O)Cc1nc(-c2ccc(Br)cc2)cs1 | 9 | -1 | 0 | 0 | -6 | -1
CCCCOc1ccc(/C=N/NC(=S)Nc2cccc(C)c2C)cc1 | 12 | 0 | 1 | 2 | 0 | 1
CCn1c(Cl)c(C=O)s/c1=N\S(=O)(=O)c1ccccc1 | 3 | 5 | 1 | -2 | 11 | 56*
Cc1oc(=O)c(NC(=O)c2ccccc2)cc1C(=O)c1ccccc1 | 6 | 75* | -3 | 3 | -10 | -1
C[C@@H]1CN(S(=O)(=O)C(C)(C)C)[C@@H](CCO)/C1=C\CCO | / | / | / | / | 5 | /
C=C(C)C(O)CC/C(C)=C/Cc1c(O)ccc(C(=O)/C=C/c2ccc(O)cc2)c1O (stereo not given) | 11 | 13 | 9.6* | 25 | -49 | /
c1nc(NC[C@@H]2CCCO2)c2cc(-c3ccc4c(c3)OCO4)ccc2n1 | / | / | / | / | 4 | /
CC(=O)Cc1cc(O)c2ccccc2c1OC(=O)c1ccc(Br)cc1 | -1 | 4 | 17* | 0 | -44 | 0
Cc1ccc(C)c(Cn2nnc3c(=O)[nH]c(C4CCCN(S(=O)(=O)Cc5ccccc5)C4)nc32)c1 (stereo not given) | -13 | 52 | -2 | 16 | -2 | -1
O=c1oc2ccccc2c2oc3cc(O)c(O)cc3c12 | -11 | 1 | 3 | 5 | 22* | -5
CC1=C(C(=O)N(C)C)CC(CC(=O)NC2CCCC2)C(=O)N1CCCN1CCCC1=O (stereo not given) | 1 | -2 | 1 | / | 15 | /
COC(=O)[C@]12C[C@H](CC(=O)NCCC(C)C)C(=O)N(Cc3ccco3)C1=C[C@H](COCc1ccccc1)O[C@@H]2C | / | / | / | / | 1 | /
O=C(c1ccccc1)c1cc2cc(Cl)ccc2[nH]1 | 2 | -2 | 8.3* | 2 | -6 | 1
CCOc1ccc2nc(N(CCN(C)C)C(=O)c3cc4ccccc4cc3OC)sc2c1 | -5 | 3 | -5 | 2 | / | 0
CC(=O)OCCCNc1cc(Sc2nc3ccccc3s2)c2nonc2c1[N+](=O)[O-] | -41 | 69* | -4 | 3 | / | ?
NC(=O)c1ccc(NC(=O)COC(=O)CCC2CCCCC2)cc1 | 7 | 1 | 1 | 2 | -8 | 1
CC[C@@H](OP(=O)(O)[C@@H](C)N)C(=O)O | / | / | / | / | 5 | /
CCc1c(-c2ccccc2)ncn1CCc1ccccc1OC | / | / | / | / | -5 | /
Cc1cc(N2CCN(C)CC2)nc2ccc(NC(=S)NCCCN3CCc4ccccc4C3)cc12 | -2 | 59* | -2 | 3 | 5 | 0
Oc1ccc(-c2n[nH]c(=S)n2Cc2ccco2)cc1 | 8 | -2 | 0 | 1 | 5 | 0
